{"source": "ChEMBL document CHEMBL4330093", "about": "“Biphenyl Gal and GalNAc FmlH Lectin Antagonists of Uropathogenic E. coli (UPEC): Optimization through Iterative Rational Drug Design” (J Med Chem, 2019)", "key": {"[1]": {"test": "Drug metabolism in mouse plasma assessed as phenol product metabolite formation", "format": "ADME, cell-free"}, "[2]": {"test": "Half life in mouse liver microsomes", "format": "ADME, Microsome", "settings": "for t1/2: microsomes"}, "[3]": {"test": "Stability of the compound in simulated gastric fluid assessed as compound remaining after 6 hrs", "format": "ADME", "settings": "for Stability: simulated gi fluid, 6 h"}, "[4]": {"test": "Stability of the compound in simulated intestinal fluid assessed as compound remaining after 2 hrs", "format": "ADME", "settings": "for Stability: simulated gi fluid, 2 h"}, "[5]": {"test": "Stability in mouse plasma assessed as compound remaining after 2 hrs", "format": "ADME, cell-free", "settings": "for Stability: 2 h"}, "[6]": {"test": "Drug metabolism in mouse urine assessed as phenol product metabolite formation", "format": "ADME, tissue-based"}, "[7]": {"test": "Kinetic solubility of the compound at pH 7.4", "format": "physicochemical", "settings": "buffer"}, "[8]": {"test": "Plasma concentration in CD1 mouse at 20 mg/kg, ip after 4 hrs by LC/MS/MS analysis", "format": "ADME, organism-based", "procedure,_shortened": "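Single 20 mg/kg intraperitoneal injection in mice. Plasma drug concentrations were followed over time, including 4 h and 8 h points. Cmax was read from the profile, AUC was calculated, and half-life was derived.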"}, "[9]": {"test": "Time at which plasma concentration stays above in vitro Escherichia coli C600 C-terminal 6His-tagged biotinylated FmlH lectin domain inhibitory IC50 in CD1 mouse at 20 mg/kg, ip by LC/MS/MS analysis", "format": "ADME, organism-based", "settings": "in vivo", "procedure,_shortened": "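After a single 20 mg/kg IP dose in mice, plasma concentrations were compared with the ELISA IC50 converted to ng/mL. Persistence beyond the last measured point was inferred by extrapolating the plasma kinetics. For the ELISA IC50, biotinylated FmlH lectin domain (20 μg/mL) bound to sialidase-treated bovine submaxillary mucin, with streptavidin-HRP/TMB readout at 450 nm.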"}, "[10]": {"test": "Oral bioavailability in Sprague-Dawley rat at 10 mg/kg by LC/MS/MS analysis", "format": "ADME, organism-based", "settings": "in vivo"}, "[11]": {"test": "Half life in Sprague-Dawley rat at 10 mg/kg, po or 3 mg/kg, iv by LC/MS/MS analysis", "format": "ADME, organism-based", "settings": "in vivo", "procedure,_shortened": "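Sprague-Dawley rats got a single 10 mg/kg oral or 3 mg/kg IV dose. Compound was measured over time in plasma and in urine, and t1/2 and clearance were derived from the plasma profile.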"}}, "data": [{"smiles": "CC(=O)N[C@H]1[C@H](Oc2cccc(F)c2-c2cccc(NS(C)(=O)=O)c2)O[C@H](CO)[C@H](O)[C@@H]1O", "values": [{"measurement": "Drug metabolism", "setting": "[1]", "result": "Metabolite_Detected"}, {"measurement": "t1/2", "setting": "[2]", "result": "> 2.42", "unit": "h"}, {"measurement": "Stability", "setting": "[3]", "result": 92, "unit": "%"}, {"measurement": "Stability", "setting": "[4]", "result": 94, "unit": "%"}, {"measurement": "Stability", "setting": "[5]", "result": 89, "unit": "%"}, {"measurement": "Drug metabolism", "setting": "[6]", "result": "Metabolite_Detected"}]}, {"smiles": "Cc1cccc(O[C@@H]2O[C@H](CO)[C@H](O)[C@H](O)C2NC(=O)C(F)(F)F)c1-c1cccc(NS(C)(=O)=O)c1", "note": "(single isomer, unassigned)", "values": [{"measurement": "Drug metabolism", "setting": "[1]", "result": "Metabolite_Detected"}, {"measurement": "half-life", "setting": "[2]; liver microsomes", "result": "> 2.42", "unit": "h"}, {"measurement": "remaining at 6 h", "setting": "[3]; simulated gastric fluid, read-out: Stability", "result": 91, "unit": "%"}, {"measurement": "remaining at 2 h", "setting": "[4]; simulated intestinal fluid, read-out: Stability", "result": 89, "unit": "%"}, {"measurement": "remaining at 2 h", "setting": "[5]; read-out: Stability", "result": 89, "unit": "%"}, {"measurement": "solubility kinetic", "setting": "[7]; read-out: Kinetic_solubility", "result": 164, "unit": "µM"}, {"measurement": "Drug metabolism", "setting": "[6]", "result": "Metabolite_Detected"}]}, {"smiles": "CC(=O)N[C@H]1[C@H](Oc2cccc(C)c2-c2cccc(NS(C)(=O)=O)c2)O[C@H](CO)[C@H](O)[C@@H]1O", "values": [{"measurement": "Drug metabolism", "setting": "[1]", "result": "Metabolite_Detected"}, {"measurement": "t1/2", "setting": "[2]", "result": "> 2.42", "unit": "h"}, {"measurement": "Stability", "setting": "[3]", "result": 100, "unit": "%"}, {"measurement": "Stability", "setting": "[4]", "result": 100, "unit": "%"}, {"measurement": "Stability", "setting": "[5]", "result": 100, "unit": "%"}, {"measurement": "concentration at 4 h", "setting": "[8]", "result": 79.5, "unit": "ng/mL"}, {"measurement": "Drug metabolism", "setting": "[6]", "result": "Metabolite_Detected"}, {"measurement": "Time", "setting": "[9]", "result": 6, "unit": "h"}]}, {"smiles": "CC(=O)N[C@H]1[C@H](Oc2cccc(C)c2-c2cccc(NS(=O)(=O)C3CC3)c2)O[C@H](CO)[C@H](O)[C@@H]1O", "values": [{"measurement": "F", "setting": "[10]", "result": "< 1", "unit": "%"}, {"measurement": "Drug metabolism", "setting": "[1]", "result": "Metabolite_Detected"}, {"measurement": "t1/2", "setting": "[2]", "result": "> 2.42", "unit": "h"}, {"measurement": "Stability", "setting": "[3]", "result": 100, "unit": "%"}, {"measurement": "Stability", "setting": "[4]", "result": 100, "unit": "%"}, {"measurement": "Stability", "setting": "[5]", "result": 84, "unit": "%"}, {"measurement": "Drug metabolism", "setting": "[6]", "result": "Metabolite_Detected"}]}, {"smiles": "CC(=O)NC1[C@H](Oc2cccc(C#N)c2-c2cccc(NS(C)(=O)=O)c2)O[C@H](CO)[C@H](O)[C@@H]1O", "note": "(single isomer, unassigned)", "values": [{"measurement": "Drug metabolism", "setting": "[1]", "result": "Metabolite_Detected"}, {"measurement": "t1/2", "setting": "[2]", "result": "> 2.42", "unit": "h"}, {"measurement": "Stability", "setting": "[3]", "result": 87, "unit": "%"}, {"measurement": "Stability", "setting": "[4]", "result": 100, "unit": "%"}, {"measurement": "Stability", "setting": "[5]", "result": 89, "unit": "%"}, {"measurement": "Kinetic_solubility", "setting": "[7]", "result": 196, "unit": "µM"}, {"measurement": "Drug metabolism", "setting": "[6]", "result": "Metabolite_Detected"}]}, {"smiles": "CC(=O)NC1[C@H](Oc2cccc(C(F)(F)F)c2-c2cccc(NS(C)(=O)=O)c2)O[C@H](CO)[C@H](O)[C@@H]1O", "note": "(single isomer, unassigned)", "values": [{"measurement": "half-life", "setting": "[11]", "result": 1.16, "unit": "h"}, {"measurement": "F", "setting": "[10]", "result": "< 1", "unit": "%"}, {"measurement": "Drug metabolism", "setting": "[1]", "result": "Metabolite_Detected"}, {"measurement": "t1/2", "setting": "[2]", "result": "> 2.42", "unit": "h"}, {"measurement": "Stability", "setting": "[3]", "result": 89, "unit": "%"}, {"measurement": "Stability", "setting": "[4]", "result": 92, "unit": "%"}, {"measurement": "Stability", "setting": "[5]", "result": 92, "unit": "%"}, {"measurement": "Kinetic_solubility", "setting": "[7]", "result": 197, "unit": "µM"}, {"measurement": "Drug metabolism", "setting": "[6]", "result": "Metabolite_Detected"}]}]}
